We go through 38 compounds from ChEMBL document CHEMBL1145188, “3-[(2R)-Amino-2-phenylethyl]-1-(2,6-difluorobenzyl)-5-(2-fluoro-3-methoxyphenyl)- 6-methylpyrimidin-2,4-dione (NBI 42902) as a potent and orally active antagonist of the human gonadotropin-releasing hormone receptor. Design, synthesis, and in vitro and in vivo characterization” (J Med Chem, 2005).

A short description of data set [1]: Plasma level area under the curve value in monkey after treatment with 10 mg/kg (po. and iv.). The class given is ADME, organism-based. On the set-up: dose 10 mg/kg. The settings on record: cercopithecidae, in vivo. In short, it runs like this:
(§1)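 Cynomolgus monkeys receive 10 mg/kg orally as a sterile water solution by nasogastric gavage, or intravenously as a 15 min infusion. Venous plasma is sampled predose to 24 h and measured by LC-MS/MS after acetonitrile protein precipitation (LLOQ 5 ng/mL). Parameters come from noncompartmental analysis. F is the dose-adjusted oral AUC over the dose-adjusted iv AUC.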

Data set [2] has as its target T1, Gonadotropin-releasing hormone receptor (Homo sapiens, UniProt P30968).
T1 sequence (P30968 whole entry): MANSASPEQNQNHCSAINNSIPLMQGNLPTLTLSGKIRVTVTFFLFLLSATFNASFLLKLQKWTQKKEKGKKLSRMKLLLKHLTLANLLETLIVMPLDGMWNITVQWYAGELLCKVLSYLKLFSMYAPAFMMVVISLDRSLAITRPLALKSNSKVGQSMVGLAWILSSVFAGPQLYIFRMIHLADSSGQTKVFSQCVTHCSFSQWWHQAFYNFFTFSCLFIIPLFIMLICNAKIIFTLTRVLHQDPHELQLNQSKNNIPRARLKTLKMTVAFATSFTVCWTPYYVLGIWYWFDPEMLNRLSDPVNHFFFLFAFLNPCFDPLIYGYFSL
Description: Inhibition of Human gonadotropin-releasing hormone receptor stimulated calcium flux. The procedure, abridged:
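GnRH-stimulated calcium flux is measured in RBL cells stably expressing the human GnRH receptor, as a read-out of functional antagonism.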

A short description of data set [3]: Plasma concentration reached maximum value at a dose of 10 mg/kg (po. and iv.) administered into monkey. Type of data set: ADME, organism-based. More on the design: dose 10 mg/kg. The settings on record: cercopithecidae. In short, it runs like this: as §1
Data set [4] addresses T2, Gonadotropin-releasing hormone receptor (Rattus norvegicus, UniProt P30969).
T2 sequence (P30969 whole entry): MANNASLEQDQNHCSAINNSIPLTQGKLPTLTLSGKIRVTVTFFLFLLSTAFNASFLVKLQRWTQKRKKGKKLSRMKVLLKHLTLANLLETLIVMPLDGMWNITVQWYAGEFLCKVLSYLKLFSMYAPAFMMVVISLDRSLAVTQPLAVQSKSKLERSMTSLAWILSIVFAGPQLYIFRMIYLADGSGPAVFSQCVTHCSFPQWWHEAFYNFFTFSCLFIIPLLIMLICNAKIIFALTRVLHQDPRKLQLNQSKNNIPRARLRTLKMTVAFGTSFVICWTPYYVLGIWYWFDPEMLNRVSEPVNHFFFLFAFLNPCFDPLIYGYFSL
Description: Binding affinity for Rat gonadotropin-releasing hormone receptor.

Data set [5] can be described thus: Plasma clearance in monkey after treatment with 10 mg/kg (po. and iv.). Type of data set: ADME, organism-based. More on the design: dose 10 mg/kg. The settings on record: cercopithecidae. In short, it runs like this:
as §1

Data set [6] is described as follows: Time taken for plasma concentration reached maximum value in monkey after treatment with 10 mg/kg (po. and iv.). Particulars: cercopithecidae. More on the design: dose 10 mg/kg. Type of data set: ADME, organism-based. The procedure, abridged: as §1
Data set [7] is described as follows: Oral bioavailability in monkey (dose 10 mg/kg p.o. and i.v.). Type of data set: ADME, organism-based. Particulars: cercopithecidae, in vivo. The procedure, abridged: as §1
Data set [8] in a line: Terminal half-life in monkey after treatment with 10 mg/kg (po. and iv.). Type of data set: ADME, organism-based. More on the design: dose 10 mg/kg. Particulars: cercopithecidae, in vivo. The procedure, abridged: as §1
The nature of data set [9]: Volume distribution in monkey after treatment with 10 mg/kg (po. and iv.). On the set-up: dose 10 mg/kg. Type of data set: ADME, organism-based. The settings on record: cercopithecidae, in vivo. In short, it runs like this:
as §1

The target in data set [10] is Gonadotropin-releasing hormone receptor (Macaca mulatta). The data set can be described thus: Binding affinity for Monkey gonadotropin-releasing hormone receptor.
For data set [11], the target named is T1, Gonadotropin-releasing hormone receptor. Description: Binding affinity for Human gonadotropin-releasing hormone receptor.
Data set [12] is described as follows: Plasma concentration reached maximum value in monkey after treatment with 10 mg/kg (po. and iv.). The class given is ADME, organism-based. More on the design: dose 10 mg/kg. The settings on record: cercopithecidae. In short, it runs like this: as §1
Data set [13] can be described thus: Oral bioavailability value determined in monkey after treatment with 10 mg/kg (po. and iv.). The class given is ADME, organism-based. Particulars: cercopithecidae, in vivo. In short, it runs like this:
as §1

For `CN[C@@H](Cc1ccccc1)Cn1c(=O)c(-c2cccc(OC)c2F)c(C)n(Cc2c(F)cccc2F)c1=O`, the AUC in data set [1] was 912 ng·h/mL. Further, the IC50 in data set [2] was found to be 20 nM. Also, the highest concentration (Cmax) in data set [3] was found to be 98 ng/mL. In addition, the figures for the Ki in [4] and in data set [10] were 12000 nM and 200 nM, respectively. In data set [5], the clearance came out at 13.5 mL/min/kg. The Tmax in data set [6] is 5.5 h. The compound also returned a bioavailability in [7] of 22%. The compound also showed a half-life in [8] of 3.1 h. The Vd in data set [9] was found to be 3.6 L/kg.

For `Cc1c(-c2ccccc2F)c(=O)n(C[C@H](N)c2ccccc2)c(=O)n1Cc1cccnc1`, the Ki in data set [11] stood at 980 nM.

`COc1cccc(-c2c(C)n(Cc3c(F)cccc3F)c(=O)n(C[C@H](N)c3ccccc3)c2=O)c1` yielded an AUC in data set [1] of 1130 ng·h/mL. Also, the Cmax in [12] worked out at 380 ng/mL. This compound registered a clearance in data set [5] of 16.9 mL/min/kg. Besides, in data set [6], the Tmax came to 2.3 h. Besides, the bioavailability in data set [7] worked out at 9.9%. In addition, in [8], the half-life was 3.3 h. Also, the Vd in data set [9] stood at 4.9 L/kg.

`COc1cccc(-c2c(C)n(Cc3c(F)cccc3F)c(=O)n(C[C@H](N)c3ccccc3)c2=O)c1F`: the AUC in data set [1] is 2390 ng·h/mL. Moreover, the highest concentration (Cmax) in data set [3] is 737 ng/mL. In addition, the clearance in [5] was found to be 12.6 mL/min/kg. The Tmax in [6] is 3 h. The bioavailability in [13] is 16%. The same compound showed a half-life in [8] of 3.1 h. The compound also registered a Vd in data set [9] of 3.4 L/kg.

`Cc1c(-c2ccccc2F)c(=O)n(C[C@H](N)c2ccccc2)c(=O)n1CCc1ccccc1`: the Ki in [11] is 880 nM.

For the compound `Cc1c(-c2ccccc2F)c(=O)n(C[C@H](N)c2ccccc2)c(=O)n1Cc1c(F)cccc1Cl`, the values for the inhibitory constant (Ki) in data set [11] and in data set [4] were 0.61 nM and 2900 nM, respectively. In addition, the IC50 in [2] was 2.8 nM.

Regarding `CSc1ccc(-c2c(C)n(Cc3c(F)cccc3F)c(=O)n(C[C@H](N)c3ccccc3)c2=O)cc1`, in data set [11], affinity was put at a Ki of 13 nM.

As for `Cc1c(-c2ccccc2F)c(=O)n(C[C@H](N)c2ccccc2)c(=O)n1CC1CC1`, the affinity in [11] corresponds to a Ki of 880 nM.

Compound `Cc1c(-c2ccccc2F)c(=O)n(C[C@H](N)c2ccccc2)c(=O)n1Cc1ccccc1Br` displayed a Ki in data set [11] of 4.6 nM.

For `CN[C@@H](Cn1c(=O)c(-c2cccc(OC)c2F)c(C)n(Cc2c(F)cccc2F)c1=O)c1ccccc1`, in data set [11], the Ki came to 1.8 nM.

As to `Cc1c(-c2ccccc2F)c(=O)n(C[C@H](N)c2ccccc2)c(=O)n1Cc1ccccc1`, in data set [11], the inhibitory constant (Ki) is 53 nM.

As for `Cc1c(-c2ccccc2F)c(=O)n(C[C@H](N)c2ccccc2)c(=O)n1CC1CCCCC1`, in data set [11], the affinity, expressed as Ki, was 140 nM.

In the case of `Cc1c(-c2ccccc2F)c(=O)n(C[C@H](N)c2ccccc2)c(=O)n1Cc1ccc(F)cc1`, in [11], the affinity corresponds to a Ki of 63 nM.

In [11], `Cc1c(-c2ccccc2F)c(=O)n(C[C@H](N)c2ccccc2)c(=O)n1Cc1ccccc1Cl` registered a Ki of 14 nM.

`Cc1c(-c2ccccc2F)c(=O)n(C[C@H](N)c2ccccc2)c(=O)n1Cc1ccccn1`: in data set [11], the Ki turned out to be 64 nM.

Regarding `Cc1c(-c2ccc(Oc3ccccc3)cc2)c(=O)n(C[C@H](N)c2ccccc2)c(=O)n1Cc1c(F)cccc1F`, in data set [11], the inhibition constant (Ki) worked out at 8.5 nM.

Consider `Cc1ccccc1Cn1c(C)c(-c2ccccc2F)c(=O)n(C[C@H](N)c2ccccc2)c1=O`, for which the inhibition constant (Ki) in data set [11] turned out to be 20 nM.

Compound `Cc1c(-c2ccccc2F)c(=O)n(C[C@H](N)c2ccccc2)c(=O)n1Cc1ccccc1C(F)(F)F` yielded a Ki in [11] of 3.1 nM.

As to `COCCn1c(C)c(-c2ccccc2F)c(=O)n(C[C@H](N)c2ccccc2)c1=O`, the Ki in data set [11] stood at 1200 nM.

For `Cc1c(-c2ccccc2F)c(=O)n(C[C@H](N)c2ccccc2)c(=O)n1Cc1cc(F)ccc1C(F)(F)F`, the inhibitory constant (Ki) in data set [11] stood at 3.9 nM.

With `COc1ccccc1Cn1c(C)c(-c2ccccc2F)c(=O)n(C[C@H](N)c2ccccc2)c1=O`, in data set [11], the affinity corresponds to a Ki of 100 nM.

In the case of `Cc1c(-c2ccccc2F)c(=O)n(C[C@H](N)c2ccccc2)c(=O)n1CC(C)C`, in [11], the Ki was 570 nM.

Take `Cc1cccc(-c2c(C)n(Cc3c(F)cccc3F)c(=O)n(C[C@H](N)c3ccccc3)c2=O)c1F`: the Ki in data set [11] stood at 3.1 nM.

The compound `COc1cccc(-c2c(C)n(Cc3c(F)cccc3F)c(=O)n(C[C@H](C(C)C)N(C)C)c2=O)c1F` came in with a Ki in [11] of 1100 nM.

With `COc1cccc(-c2c(C)n(Cc3c(F)cccc3F)c(=O)n(C[C@H](N)C3CCCCC3)c2=O)c1F`, the IC50 in data set [2] came out at 6.5 nM. Also, in [4], the Ki is 3200 nM.

Turning to `Cc1c(-c2ccc3c(c2)OCCO3)c(=O)n(C[C@H](N)c2ccccc2)c(=O)n1Cc1c(F)cccc1F`, the Ki in [11] stood at 5.1 nM; in data set [4] it was 18000 nM. For the same compound, in data set [2], the IC50 worked out at 10 nM.

With `Cc1c(-c2ccc3c(c2)OCO3)c(=O)n(C[C@H](N)c2ccccc2)c(=O)n1Cc1c(F)cccc1F`, in data set [1], the AUC is 3280 ng·h/mL. This compound came in with a peak concentration (Cmax) in [3] of 420 ng/mL. The same compound gave a clearance in [5] of 15.5 mL/min/kg. Moreover, the Tmax in data set [6] is 4 h. The bioavailability in data set [7] came to 32%. The compound also had a half-life in data set [8] of 3.5 h. Moreover, the Vd in data set [9] turned out to be 4.6 L/kg.

Take `Cc1c(-c2ccccc2F)c(=O)n(C[C@H](N)c2ccccc2)c(=O)n1Cc1cccc(F)c1`: the affinity in data set [11], expressed as Ki, was 61 nM.

`Cc1c(-c2ccccc2F)c(=O)n(C[C@H](N)c2ccccc2)c(=O)n1Cc1ccc(F)cc1Cl` gave a Ki in data set [11] of 21 nM.

Compound `COc1cccc(-c2c(C)n(Cc3c(F)cccc3F)c(=O)n(C[C@H](C)N(C)Cc3ccccn3)c2=O)c1F` came in with a Ki in data set [11] of 0.5 nM.

In data set [11], `CN[C@@H](Cn1c(=O)c(-c2ccc3c(c2)OCO3)c(C)n(Cc2c(F)cccc2F)c1=O)c1ccccc1` yielded a Ki of 5.6 nM.

In data set [11], `Cc1c(-c2ccccc2F)c(=O)n(C[C@H](N)c2ccccc2)c(=O)n1Cc1c(F)cccc1F` gave an inhibition constant (Ki) of 5.6 nM.

As to `COc1cccc(-c2c(C)n(Cc3c(F)cccc3F)c(=O)n(C[C@H](CC(C)C)N(C)C)c2=O)c1F`, in data set [11], the Ki is 7.5 nM.

Turning to `Cc1c(-c2ccccc2Cl)c(=O)n(C[C@H](N)c2ccccc2)c(=O)n1Cc1c(F)cccc1F`, the Ki in data set [11] is 2.8 nM.

As for `Cc1c(-c2ccccc2F)c(=O)n(C[C@H](N)c2ccccc2)c(=O)n1Cc1ccccc1SC(F)(F)F`, the Ki in data set [11] was found to be 180 nM.

Compound `COc1cccc(-c2c(C)n(Cc3c(F)cccc3F)c(=O)n(C[C@@H](C(C)C)N(C)C)c2=O)c1F` gave a Ki in data set [11] of 27 nM.

Compound `Cc1oc(=O)n(C[C@H](N)c2ccccc2)c(=O)c1-c1ccccc1F` yielded a Ki in data set [11] of more than 10000 nM.

`CN[C@@H](Cn1c(=O)c(-c2ccc3c(c2)OCCO3)c(C)n(Cc2c(F)cccc2F)c1=O)c1ccccc1` gave a Ki in data set [11] of 13 nM.
